Results from ChEMBL document CHEMBL1157852, “Modulation of doxorubicin activity in cancer cells by conjugation with fatty acyl and terpenyl hydrazones” (Eur J Med Chem, 2010).
The source made the active and inactive calls. The rule behind the calls is not given here.

What was measured:
HL-60 [1] = assay: Cytotoxicity against human HL60 cells after 72 hrs by MTT assay; format: functional, cell-based; settings: HL-60, 72 h
Method in brief: (§1)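 MTT assay. Cells seeded and cultured 24 h, then exposed to compound for 24, 48 or 72 h. MTT added to a final 0.05% (HL-60, 518A2) or 0.1% (KB-V1, MCF-7) for 2 h. Formazan dissolved in 10% SDS/DMSO with 0.6% acetic acid; absorbance read at 570 nm against 630 nm background. Viability taken relative to untreated controls (100%). IC50 from concentration-response curves, mean ± SD of four independent experiments.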

[2] = Cytotoxicity against human vinblastine-resistant KBV1 cells after 72 hrs by MTT assay in presence of 24 mM ABC transporter inhibitor verapamil hydrochloride; format: functional, cell-based; settings: KB-V1, 72 h, in the assay text read “24 uM” for “24 mM”
Method in brief: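 MTT viability assay on P-gp-overexpressing KB-V1/Vbl cells with 24 µM verapamil hydrochloride added before the compound; 72 h exposure. Formazan read at 570/630 nm relative to untreated controls. IC50 from concentration-response curves, mean ± SD of four independent experiments.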

HL-60 [3] = assay: Induction of apoptosis in human HL60 cells assessed as appearance of intact mitochondria in cytosol at 5 uM after 6 hrs using JC1 dye relative to control; format: functional
Method in brief: (§2)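 Mitochondrial membrane potential measured with JC-1. Cells exposed to 5 µM compound for 6 or 18 h, pelleted at 400 g, stained with 0.2× JC-1 at 37 °C for 15 min (HL-60) or 35 min (518A2), washed and resuspended in PBS. Red fluorescence (ex 585/em 590 nm) and green (ex 510/em 527 nm) read; red/green ratio relative to untreated controls (100%). Mean ± SD, four independent experiments.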

518A2 [4] = assay: Induction of apoptosis in human 518A2 cells assessed as appearance of intact mitochondria in cytosol at 5 uM after 6 hrs using JC1 dye relative to control; format: functional; method in brief: as §2
HL-60 [5] = assay: Induction of apoptosis in human HL60 cells assessed as DNA ladder formation at 5 uM after 24 hrs by agarose gel electrophoresis; format: functional, cell-based
Method in brief: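 HL-60 cells incubated with 5 µM compound for 24 h, then examined for DNA ladder patterns.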

[6] = Cytotoxicity against human vinblastine-resistant KBV1 cells after 48 hrs by MTT assay; format: functional, cell-based; settings: KB-V1, 48 h; method in brief: as §1
518A2 [7] = assay: Induction of apoptosis in human 518A2 cells assessed as increase of ratio of Bax to Bcl-2 mRNA expression at 5 uM after 6 to 18 hrs by RT-PCR analysis; format: functional, cell-based
Method in brief: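 518A2 cells exposed to 5 µM compound for 6 h or 18 h. bax and bcl-2 mRNA quantified by real-time PCR, normalised to GAPDH, and expressed as the bax/bcl-2 ratio.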

HL-60 [8] = assay: Induction of apoptosis in human HL60 cells assessed as increase of Bcl-2 mRNA expression at 5 uM up to 24 hrs by […] analysis; format: functional, cell-based
518A2 [9] = assay: Induction of apoptosis in human 518A2 cells assessed as increase of caspase 3 activity at 5 uM measured up to 12 hrs by luminometric assay; format: functional, cell-based
Method in brief: (§3)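 HL-60 and 518A2 cells treated with 5 µM compound and sampled at intervals from 1 to 24 h. Lysed in 50 mM Tris-HCl pH 7.4, 150 mM NaCl, 1% Triton X-100 with protease inhibitors for 15 min at 4 °C, spun at 800 g. Protein measured by Bradford. Caspase-3/7, -8 and -9 activities read with luminogenic peptide substrates; reported as relative luminescence.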

HL-60 [10] = assay: Induction of apoptosis in human HL60 cells assessed as increase of caspase 9 activity at 5 uM after 12 hrs by luminometric assay; format: functional, cell-based
Method in brief: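 HL-60 leukaemia cells were treated with test compound and sampled at intervals from 1 to 24 h. Protein was measured by Bradford. Caspase-9 (Caspase-Glo 8 for line 1) was read from a luminogenic peptide substrate as relative luminescence.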

[11] = Cytotoxicity against human 518A2 cells assessed as increase in ROS production at 5 uM after 72 hrs by NBT reduction assay relative to control; format: functional
Method in brief: (§4)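 NBT assay. HL-60 cells (0.5×10⁶/mL) or trypsinised 518A2 cells (5×10⁴/mL) pre-incubated 24 h at 37 °C, then given compound at a final 5 µM for 24 or 72 h. Medium removed; cells incubated with 0.1% NBT for 1 h (HL-60) or 4 h (518A2). Diformazan dissolved in 2 M KOH/DMSO; A630 read against 405 nm. Given as % of untreated controls; double quadruplicates.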

HL-60 [12] = assay: Cytotoxicity against human HL60 cells after 48 hrs by MTT assay; format: functional, cell-based; settings: HL-60, 48 h; method in brief: as §1
[13] = Cytotoxicity against human 518A2 cells after 72 hrs by MTT assay; format: functional, cell-based; settings: 518A2, 72 h; method in brief: as §1
HL-60 [14] = assay: Cytotoxicity against human HL60 cells after 24 hrs by MTT assay; format: functional, cell-based; settings: HL-60, 24 h; method in brief: as §1
HL-60 [15] = assay: Cytotoxicity against human HL60 cells assessed as increase in ROS production at 5 uM after 72 hrs by NBT reduction assay relative to control; format: functional; method in brief: as §4
518A2 [16] = assay: Induction of apoptosis in human 518A2 cells assessed as appearance of intact mitochondria in cytosol at 5 uM after 18 hrs using JC1 dye relative to control; format: functional; method in brief: as §2
HL-60 [17] = assay: Induction of apoptosis in human HL60 cells assessed as increase of caspase 3 activity at 5 uM after 4 hrs by luminometric assay; format: functional, cell-based; method in brief: as §3
[18] = Cytotoxicity against human 518A2 cells assessed as increase in ROS production at 5 uM after 24 hrs by NBT reduction assay relative to control; format: functional; method in brief: as §4
[19] = Cytotoxicity against human 518A2 cells after 24 hrs by MTT assay; format: functional, cell-based; settings: 518A2, 24 h; method in brief: as §1
[20] = Cytotoxicity against human vinblastine-resistant KBV1 cells after 24 hrs by MTT assay; format: functional, cell-based; settings: KB-V1, 24 h; method in brief: as §1
HL-60 [21] = assay: Induction of apoptosis in human HL60 cells assessed as increase of caspase 3 activity at 5 uM after 12 hrs by luminometric assay; format: functional, cell-based; method in brief: as §3
518A2 [22] = assay: Induction of apoptosis in human 518A2 cells assessed as increase of caspase 8 activity at 5 uM measured up to 12 hrs by luminometric assay; format: functional, cell-based; method in brief: as §3
HL-60 [23] = assay: Cytotoxicity against human HL60 cells assessed as increase in ROS production at 5 uM after 24 hrs by NBT reduction assay relative to control; format: functional; method in brief: as §4
518A2 [24] = assay: Induction of apoptosis in human 518A2 cells assessed as increase of caspase 9 activity at 5 uM after 8 to 12 hrs by luminometric assay; format: functional, cell-based; method in brief: as §3
HL-60 [25] = assay: Induction of apoptosis in human HL60 cells assessed as appearance of intact mitochondria in cytosol at 5 uM after 18 hrs using JC1 dye relative to control; format: functional; method in brief: as §2
[26] = Cytotoxicity against human 518A2 cells after 48 hrs by MTT assay; format: functional, cell-based; settings: 518A2, 48 h; method in brief: as §1
[27] = Cytotoxicity against human vinblastine-resistant KBV1 cells after 72 hrs by MTT assay; format: functional, cell-based; settings: KB-V1, 72 h; method in brief: as §1
518A2 [28] = assay: Induction of apoptosis in human 518A2 cells assessed as increase of Bcl-2 mRNA expression at 5 uM up to 24 hrs by […] analysis; format: functional, cell-based
HL-60 [29] = assay: Induction of apoptosis in human HL60 cells assessed as increase of Bax mRNA expression at 5 uM up to 24 hrs by […] analysis; format: functional, cell-based
HL-60 [30] = assay: Induction of apoptosis in human HL60 cells assessed as increase of caspase 8 activity at 5 uM after 4 to 24 hrs by luminometric assay; format: functional, cell-based; method in brief: as §3

COc1cccc2c1C(=O)c1c(O)c3c(c(O)c1C2=O)C[C@@](O)(C(=O)CO)C[C@@H]3O[C@H]1C[C@H](N)[C@H](O)[C@H](C)O1.Cl [DOXORUBICIN HYDROCHLORIDE]
IC50 (HL-60 [1]): 80 nM
IC50 [2]: 1020 nM
Activity (HL-60 [3]): 83%
Activity (518A2 [4]): 98%
Activity (HL-60 [5]): Active
IC50 [6]: 35600 nM
Activity (518A2 [7]): Active
Activity (HL-60 [8]): Active
Activity (518A2 [9]): inactive
Activity (HL-60 [10]): Active
Activity [11]: 15.4%
IC50 (HL-60 [12]): 100 nM
IC50 [13]: 120 nM
IC50 (HL-60 [14]): 220 nM
Activity (HL-60 [15]): 5.6%
Activity (518A2 [16]): 74%
Activity (HL-60 [17]): Active
Activity [18]: 2.5%
IC50 [19]: 340 nM
IC50 [20]: 59900 nM
Activity (HL-60 [21]): Active
Activity (518A2 [22]): inactive
Activity (HL-60 [23]): 2.8%
Activity (518A2 [24]): Active
Activity (HL-60 [25]): 28%
IC50 [26]: 170 nM
IC50 [27]: 18300 nM
Activity (518A2 [28]): inactive
Activity (HL-60 [29]): inactive
Activity (HL-60 [30]): Active
